Tested on: HEK-293T
Assay: Multiplex assay against HEK293T
Format: toxicity, cell-based
Conditions: human
Method in brief: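 Live cells were stained at seeding with Hoechst33342, BioTracker Green Microtubule Cytoskeleton Dye, MitoTracker Red and Annexin V Alexa Fluor 680, then imaged on a CQ1 microscope at 37°C and 5% CO2 after compound addition. CellPathfinder machine-learning gating split cells into Hoechst high-intensity objects or normal cells. Normal cells were split into healthy, pyknosed or fragmented nuclei, and pyknosed cells into mitotic or apoptotic. Tubulin, mitochondrial-mass and membrane-permeability phenotypes are per cents of healthy-nucleus cells.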

[1] = 12 h, 1 µM, compound concentration 1 uM, replicate 1
[2] = 12 h, 1 µM, compound concentration 1 uM, replicate 2
[3] = 12 h, 10 µM, compound concentration 10 uM, replicate 1
[4] = 12 h, 10 µM, compound concentration 10 uM, replicate 2
[5] = 24 h, 1 µM, compound concentration 1 uM, replicate 1
[6] = 24 h, 1 µM, compound concentration 1 uM, replicate 2
[7] = 24 h, 10 µM, compound concentration 10 uM, replicate 1
[8] = 24 h, 10 µM, compound concentration 10 uM, replicate 2
[9] = 48 h, 1 µM, compound concentration 1 uM, replicate 1
[10] = 48 h, 1 µM, compound concentration 1 uM, replicate 2
[11] = 48 h, 10 µM, compound concentration 10 uM, replicate 1
[12] = 48 h, 10 µM, compound concentration 10 uM, replicate 2

**Q.** What does the source list for `N#Cc1cc(F)cc(-c2nc(-c3ccc(F)cn3)no2)c1`?
**A.** Population Apoptotic (%) [1]: 38%; Population Fragmented Nuclei (%) [1]: 10%; Population Healthy Nuclei (%) [1]: 76%; Population Hoechst High Intensity Objects (%) [1]: 5%; Population Membrane Permeable-Phenotype (%) [1]: 0%; Population Mitochondria Different-Phenotype (%) [1]: 41%; Population Mitotic Cells (%) [1]: 61%; Population Normal (%) [1]: 95%; Population Pyknosed Nuclei (%) [1]: 12%; Population Tubulin-Different-Phenotype (%) [1]: 25%; Total Cell Count [1]: 280; Population Apoptotic (%) [2]: 64%; Population Fragmented Nuclei (%) [2]: 6%; Population Healthy Nuclei (%) [2]: 77%; Population Hoechst High Intensity Objects (%) [2]: 8%; Population Mitochondria Different-Phenotype (%) [2]: 55%; Population Mitotic Cells (%) [2]: 36%; Population Normal (%) [2]: 91%; Population Pyknosed Nuclei (%) [2]: 15%; Population Tubulin-Different-Phenotype (%) [2]: 22%; Total Cell Count [2]: 342; Population Apoptotic (%) [3]: 45%; Population Fragmented Nuclei (%) [3]: 10%; Population Healthy Nuclei (%) [3]: 73%; Population Hoechst High Intensity Objects (%) [3]: 4%; Population Membrane Permeable-Phenotype (%) [3]: 0%; Population Mitochondria Different-Phenotype (%) [3]: 51%; Population Mitotic Cells (%) [3]: 55%; Population Normal (%) [3]: 95%; Population Pyknosed Nuclei (%) [3]: 16%; Population Tubulin-Different-Phenotype (%) [3]: 29%; Total Cell Count [3]: 383; Population Fragmented Nuclei (%) [4]: 8%; Population Healthy Nuclei (%) [4]: 77%; Population Hoechst High Intensity Objects (%) [4]: 10%; Population Mitochondria Different-Phenotype (%) [4]: 61%; Population Mitotic Cells (%) [4]: 54%; Population Normal (%) [4]: 89%; Population Pyknosed Nuclei (%) [4]: 13%; Population Tubulin-Different-Phenotype (%) [4]: 22%; Total Cell Count [4]: 269; Population Apoptotic (%) [5]: 43%; Population Fragmented Nuclei (%) [5]: 9%; Population Healthy Nuclei (%) [5]: 77%; Population Hoechst High Intensity Objects (%) [5]: 6%; Population Membrane Permeable-Phenotype (%) [5]: 0%; Population Mitochondria Different-Phenotype (%) [5]: 19%; Population Mitotic Cells (%) [5]: 56%; Population Normal (%) [5]: 93%; Population Pyknosed Nuclei (%) [5]: 12%; Population Tubulin-Different-Phenotype (%) [5]: 12%; Total Cell Count [5]: 353; Population Apoptotic (%) [6]: 48%; Population Fragmented Nuclei (%) [6]: 7%; Population Healthy Nuclei (%) [6]: 82%; Population Hoechst High Intensity Objects (%) [6]: 7%; Population Mitochondria Different-Phenotype (%) [6]: 36%; Population Mitotic Cells (%) [6]: 51%; Population Normal (%) [6]: 92%; Population Pyknosed Nuclei (%) [6]: 9%; Population Tubulin-Different-Phenotype (%) [6]: 15%; Total Cell Count [6]: 463; Population Apoptotic (%) [7]: 41%; Population Fragmented Nuclei (%) [7]: 10%; Population Healthy Nuclei (%) [7]: 74%; Population Hoechst High Intensity Objects (%) [7]: 4%; Population Membrane Permeable-Phenotype (%) [7]: 0%; Population Mitochondria Different-Phenotype (%) [7]: 34%; Population Mitotic Cells (%) [7]: 58%; Population Normal (%) [7]: 95%; Population Pyknosed Nuclei (%) [7]: 14%; Population Tubulin-Different-Phenotype (%) [7]: 18%; Total Cell Count [7]: 479; Population Apoptotic (%) [8]: 39%; Population Healthy Nuclei (%) [8]: 79%; Population Hoechst High Intensity Objects (%) [8]: 8%; Population Mitochondria Different-Phenotype (%) [8]: 40%; Population Mitotic Cells (%) [8]: 60%; Population Normal (%) [8]: 91%; Population Pyknosed Nuclei (%) [8]: 9%; Population Tubulin-Different-Phenotype (%) [8]: 12%; Total Cell Count [8]: 363; Population Apoptotic (%) [9]: 35%; Population Fragmented Nuclei (%) [9]: 15%; Population Healthy Nuclei (%) [9]: 77%; Population Hoechst High Intensity Objects (%) [9]: 1%; Population Membrane Permeable-Phenotype (%) [9]: 1%; Population Mitochondria Different-Phenotype (%) [9]: 16%; Population Mitotic Cells (%) [9]: 64%; Population Normal (%) [9]: 98%; Population Pyknosed Nuclei (%) [9]: 6%; Population Tubulin-Different-Phenotype (%) [9]: 11%; Total Cell Count [9]: 585; Population Apoptotic (%) [10]: 27%; Population Fragmented Nuclei (%) [10]: 11%; Population Healthy Nuclei (%) [10]: 81%; Population Hoechst High Intensity Objects (%) [10]: 0%; Population Mitochondria Different-Phenotype (%) [10]: 18%; Population Mitotic Cells (%) [10]: 72%; Population Normal (%) [10]: 99%; Population Tubulin-Different-Phenotype (%) [10]: 10%; Total Cell Count [10]: 715; Population Apoptotic (%) [11]: 39%; Population Fragmented Nuclei (%) [11]: 16%; Population Healthy Nuclei (%) [11]: 75%; Population Hoechst High Intensity Objects (%) [11]: 1%; Population Membrane Permeable-Phenotype (%) [11]: 1%; Population Mitochondria Different-Phenotype (%) [11]: 18%; Population Mitotic Cells (%) [11]: 60%; Population Normal (%) [11]: 98%; Population Pyknosed Nuclei (%) [11]: 8%; Population Tubulin-Different-Phenotype (%) [11]: 9%; Total Cell Count [11]: 643; Population Apoptotic (%) [12]: 48%; Population Healthy Nuclei (%) [12]: 77%; Population Hoechst High Intensity Objects (%) [12]: 4%; Population Mitochondria Different-Phenotype (%) [12]: 22%; Population Mitotic Cells (%) [12]: 51%; Population Normal (%) [12]: 95%; Population Pyknosed Nuclei (%) [12]: 5%; Population Tubulin-Different-Phenotype (%) [12]: 11%; Total Cell Count [12]: 501

Source: ChEMBL document CHEMBL5058577, “EUbOPEN Chemogenomics Library 2 (Multiplex)” (2022)
